Published values of several laboratories.

SMILES | assay | test system | setting | measurement | result
N#CN1C[C@H](n2nc(-c3ccc(Oc4ccc(Cl)cn4)cc3)c(C(N)=O)c2N)CCC12CC2 | – | human, plasma | oral, 600 mg, fasted | MRT | 31.6 h
COc1ccc2nccc(N3CCc4c(cc(Cn5ccnc5)cc4-c4cn(C)nc4C(F)(F)F)C3=O)c2c1 | – | male CD-1 mouse, plasma | oral, 10 mg/kg | half-life | 1.2 h
O=C1NN=C(N=Cc2ccc(O)cc2O)C1=NNn1c(-c2ccccc2)nc2ccccc2c1=O | – | – | – | logP | 3.38
O=C(O)C1CCN(c2ncc(-c3ccc4c(c3)OCCCO4)s2)CC1 | – | male Swiss mouse, plasma | oral, 30 mg/kg, 12 h, single dose | concentration | 1640 ng/mL
CS(=O)(=O)CCC#N | – | human, plasma | oral, 100 mg, single dose, fasted | MRT | 30.5 h
CCCN(CCC)CCc1cccc2c1CC(=O)N2 | metabolic stability | dog, hepatocytes | 1 µM | hepatocyte CLint | 16.3 µL/min/10⁶ cells
Oc1cccc(CCc2ccccc2)c1 | HPLC | – | – | chromatographic logP | > 3.14
CC[C@H](C)[C@@H]1NC(=O)[C@@](C)(NC(=O)[C@H](CCCNC(=N)N)NC(=O)[C@H](CC(C)C)NC(=O)[C@@H](NC(=O)[C@H](CCC(N)=O)NC(=O)[C@H](CC(C)C)NC(C)=O)[C@@H](C)O)CCCC=CCCC[C@@](C)(C(=O)N[C@@H](CC(C)C)C(=O)N[C@@H](Cc2ccc3ccccc3c2)C(N)=O)NC(=O)[C@H](CCCNC(=N)N)NC(=O)[C@H](CCC(N)=O)NC1=O | – | male BALB/c mouse, plasma | intramuscular, 5 mg/kg | half-life | 10.6 h
Oc1cccc(/C=C/c2ccccc2)c1 | HPLC | – | – | chromatographic logP | > 3.14
O=S(=O)(c1ccc(-c2ccc3nccc(Nc4ccncn4)c3c2)cc1)N1CCOCC1 | – | female BALB/c mouse, plasma | intraperitoneal, 10 mg/kg, 4 h | concentration | 1350 ng/mL
COc1cc(/C=C/c2ccccc2)cc(OC)c1 | HPLC | – | – | chromatographic logP | > 3.14
O=C1NN=C(N=Cc2ccc(O)c(O)c2)C1=NNn1c(-c2ccccc2)nc2ccccc2c1=O | – | – | – | logP | 3.38
CC(C)(C)c1ccc(O)c(CN(Cc2cc(C(C)(C)C)ccc2O)C2CCC(NC(N)=O)CC2)c1 (stereo not drawn) | – | male C57BL/6 mouse, brain | intraperitoneal, 5 mg/kg, single dose | half-life | 7.1 h
CC(C)CN(C[C@@H](O)[C@H](Cc1ccccc1)NC(=O)O[C@H]1CO[C@H]2OCC[C@H]21)S(=O)(=O)c1ccc(N)cc1 | – | BALB/c mouse, brain | intravenous, 25 mg/kg, 6 h | concentration | 1.85 ng/g
c1ccc(-c2nc(N3CCC(c4ccccn4)C3)c3ccccc3n2)nc1 (stereo not drawn) | – | female BALB/c mouse, plasma | oral, 50 mg/kg, 4 h | concentration | 826 ng/mL
O=c1nc(N2CCN(CC3CCCCC3)CC2)sc2c([N+](=O)[O-])cc(C(F)(F)F)cc12 | – | CD-1 mouse, plasma | oral, 100 mg/kg, 15 min | concentration | 2280 ng/mL
CC(C)(O)c1ccccc1-c1ccc2[nH]c(/C=C/c3ccc(C(F)(F)F)cc3)nc2c1 | – | male human, plasma | oral, 2 mg, single dose, fasted, healthy volunteers | MRT | 77.2 h
Cn1cnc2c(F)c(Nc3ccc(Br)cc3Cl)c(C(=O)NOCCO)cc21 | – | nude mouse, liver | oral, 10 mg/kg, single dose, tumour-bearing | half-life | 2.7 h
c1cnc2ccc(Nc3nc(NC4CC4)c4nc[nH]c4n3)cc2c1 | – | human, plasma | oral, 200 mg/m², patients | MRT(0-t) | 5.7 h
CC(C)Oc1cccc(-c2cnc(N3CCC(C(N)=O)CC3)s2)c1 | – | male Swiss mouse, plasma | oral, 30 mg/kg, 2 h, single dose | concentration | 206 ng/mL
CC(C)(Nc1nc(-c2ccccn2)nc2ccccc12)c1ccccn1 | – | female BALB/c mouse, plasma | intravenous, 1 mg/kg, 8 h | concentration | 6 ng/mL
